Results collected from several papers.
Lines come from different studies, so protocols differ. Converted amounts (≈) assume the structure as drawn.

SMILES	target or system	assay	setting	endpoint	value
CC(C)(C)c1cc(NC(=O)Nc2ccc(-c3cn4c(n3)sc3cc(OCCN5CCOCC5)ccc34)cc2)no1	NOMO-1	cell growth or viability	72 h	GI50	> 10 µM
N[C@@H](CO)C(=O)Nc1ccccc1/N=c1\cc(-c2ccc3c(c2)OCO3)oc2ccccc12	MCF7	cell growth or viability, CCK-8	1 µM	inhibition	16.3%
CCc1nc(C(N)=O)c(Nc2ccc(N3CCC(N4CCN(C)CC4)CC3)c(OC)c2)nc1NC1CCOCC1	NOMO-1	cell growth or viability	72 h	GI50	2.54 µM
N#CC(=C1C=CC(=NOC(=O)OCc2ccccc2)C=C1)c1ccccc1	Candidozyma auris	microbial killing, broth dilution	48 h	MFC	128 µg/mL (≈ 359 µM)
CN(C)CCNC(=O)c1ccc(-c2nc3ccc4[nH]ncc4c3c3c2CCCC3)c(F)c1	NOMO-1	cell growth or viability	72 h	GI50	3.08 µM
C=CC(=O)ON=C1C=CC(=C(C#N)c2ccccc2)C=C1	Candidozyma auris	microbial growth, broth dilution	48 h	MIC	16 µg/mL (≈ 57.9 µM)
Cc1n[nH]c2ccc3nc(-c4ccc(C(=O)NCCN(C)C)cc4)c4c(c3c12)CCCCC4	NOMO-1	cell growth or viability	72 h	GI50	3.08 µM
NCCCC(=O)Nc1ccccc1/N=c1\cc(-c2ccc3c(c2)OCO3)oc2ccccc12	MCF7	cell growth or viability, CCK-8	1 µM	inhibition	10.2%
C#CCON=C1C=CC(=C(C#N)c2ccccc2)C=C1	Candidozyma auris	microbial growth, broth dilution	48 h	MIC	32 µg/mL (≈ 123 µM)
NCC(=O)Nc1ccccc1/N=c1\cc(-c2ccc3c(c2)OCCO3)oc2cc(F)ccc12	MCF7	cell growth or viability, CCK-8	1 µM	inhibition	-2.78%
CCOC(=O)C1=C(CCl)NC(=O)NC1c1ccc(F)cc1F (stereo not shown)		DPPH scavenging		IC50	117 µM
CCCCCCCCCCCC1NCCc2cc(O)c(O)cc21 (stereo not shown)		DPPH scavenging, absorbance	30 min, dark	IC50	27.9 µM
CC(=O)ON=C1C=CC(=C(C#N)c2ccccc2)C=C1	Candidozyma auris	microbial killing, broth dilution	48 h	MFC	16 µg/mL (≈ 60.5 µM)
CCOC(=O)C1=C(CCl)NC(=O)NC1c1ccc(C(C)C)cc1 (stereo not shown)		DPPH scavenging		IC50	243 µM
Cc1n[nH]c2ccc3nc(-c4ccc(C(=O)NCCN(C)C)cc4)c4c(c3c12)CCCC4	NOMO-1	cell growth or viability	72 h	GI50	1.05 µM
CCOC(=O)C1=C(CSC2=NCCS2)NC(=O)NC1c1cccc(OC)c1 (stereo not shown)		DPPH scavenging		IC50	150 µM
CCCCCCCCCC1NCCc2cc(O)c(O)cc21 (stereo not shown)		DPPH scavenging, absorbance	30 min, dark	IC50	62 µM
O=C(C[C@@H](C(F)F)n1ccc(F)n1)N1CCC(O)(Cn2cnc3c(cnn3-c3ccc(F)cc3)c2=O)CC1	CAPAN-1	cell growth or viability, SRB	9.145 nM, 5 days	viability	94.6%
C#CCOC(=O)ON=C1C=CC(=C(C#N)c2ccccc2)C=C1	Candidozyma auris	microbial killing, broth dilution	48 h	MFC	32 µg/mL (≈ 105 µM)
CCCCCCCCCCCCCCCCCC1NCCc2cc(O)c(O)cc21 (stereo not shown)		DPPH scavenging, absorbance	30 min, dark	IC50	34.8 µM
CCOC(=O)C1=C(CCl)NC(=O)NC1c1ccc(C)cc1 (stereo not shown)		DPPH scavenging		IC50	235 µM
CCON=C1C=CC(=C(C#N)c2ccccc2)C=C1	Candidozyma auris	microbial growth, broth dilution	48 h	MIC	256 µg/mL (≈ 1020 µM)
O=C1O[C@H]([C@@H](O)CO)C(O)=C1O		DPPH scavenging		IC50	88.4 µM
COc1cccc(C2NCCc3cc(O)c(O)cc32)c1 (stereo not shown)		DPPH scavenging, absorbance	30 min, dark	IC50	18.2 µM
CCOC(=O)C1=C(CCl)NC(=O)NC1c1cccc(C)c1 (stereo not shown)		DPPH scavenging		IC50	70.7 µM
Oc1ccc(C2NCCc3cc(O)c(O)cc32)cc1O (stereo not shown)		DPPH scavenging, absorbance	30 min, dark	IC50	8.14 µM
CCOC(=O)C1=C(CCl)NC(=O)NC1c1ccc(F)cc1 (stereo not shown)		DPPH scavenging		IC50	246 µM
C[C@H](N)C(=O)Nc1ccccc1/N=c1\cc(-c2ccc3c(c2)OCCO3)oc2c([N+](=O)[O-])cccc12	MCF7	cell growth or viability, CCK-8	1 µM	inhibition	6.59%
